Results as given in paper PMC6551323 (Acta biomaterialia, 2018).

Format: in vitro ADME, bovine
Conditions: healthy explants; 24 h absorption, 7-day desorption in 10x PBS
Outline: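 After 24 h uptake of 30 µM 5-FAM-labelled peptide at 37 °C, bovine cartilage disks were desorbed in 1x or 10x PBS with protease inhibitors for up to 7 days. The bath was changed daily and desorbed peptide was read by plate reader. % retention is moles remaining in tissue after desorption divided by moles taken up at 24 h. Mean ± SD, n=6–8 explants, ≥4 animals.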

With (ARRRAARA)4 [CPC +16] the “% CPC desorbed in 10x PBS over 7 days” value was “about 40%”.
